{"data": "Assay results pooled from the literature", "target": "Serine/threonine-protein kinase Chk1 (CHEK1, Homo sapiens, UniProt O14757)", "mode": "inhibitor", "Residues used in one study (O14757 1-476)": "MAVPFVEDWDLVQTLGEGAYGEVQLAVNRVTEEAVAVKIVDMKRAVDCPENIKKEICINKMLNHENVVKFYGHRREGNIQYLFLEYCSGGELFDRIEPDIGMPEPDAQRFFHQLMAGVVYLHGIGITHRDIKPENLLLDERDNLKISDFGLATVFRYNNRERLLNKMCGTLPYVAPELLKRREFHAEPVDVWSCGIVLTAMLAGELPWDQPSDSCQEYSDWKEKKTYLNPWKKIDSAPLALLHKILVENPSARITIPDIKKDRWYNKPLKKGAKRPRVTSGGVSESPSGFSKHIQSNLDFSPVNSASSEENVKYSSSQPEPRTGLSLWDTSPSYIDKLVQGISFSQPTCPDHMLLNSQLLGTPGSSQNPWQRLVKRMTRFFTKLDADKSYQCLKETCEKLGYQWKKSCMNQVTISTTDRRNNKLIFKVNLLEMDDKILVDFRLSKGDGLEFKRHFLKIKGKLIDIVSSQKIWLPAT"}
{"SMILES": "COc1cc2ncnc(Nc3ccc(Oc4ccccc4)cc3C)c2cc1OC", "effect on": "enzyme activity", "concentration": "1 µM", "inhibition": "6%"}
{"SMILES": "CCCS(=O)(=O)Nc1ccc(F)c(C(=O)c2c[nH]c3ncc(-c4ccc(Cl)cc4)cc23)c1F", "effect on": "enzyme activity", "concentration": "1 µM", "inhibition": "< 10%"}
{"SMILES": "CNc1cccc2cc(C(=O)Nc3ccc(C(=O)O)cc3)c(=O)[nH]c12", "effect on": "enzyme activity", "concentration": "10 µM", "inhibition": "-1.6%"}
{"SMILES": "CS(=O)(=O)Nc1cccc(-c2csc(NC(=O)CSc3nc4nccnc4c(=O)n3CCc3ccccc3)n2)c1", "effect on": "enzyme activity", "concentration": "10 µM", "inhibition": "-3%"}
{"SMILES": "CN(C)C1CCN(CC#Cc2nn(C3CCCC3)c3nc(NCc4ccccc4)ncc23)C1 (stereo not drawn)", "effect on": "enzyme activity", "method": "FRET", "concentration": "10 µM", "inhibition": "15%"}
{"SMILES": "CNCc1ccc(-c2cc(-c3nc(-c4ccc(S(=O)(=O)C(C)C)cc4)cnc3N)on2)cc1", "effect on": "enzyme activity", "concentration": "0.4 µM", "inhibition": "15%"}
{"SMILES": "CCCCNc1ncc2c(-c3ccc(F)cc3)nn(C[C@H]3CC[C@H](N)CC3)c2n1", "effect on": "target engagement in cells", "method": "chemoproteomics", "concentration": "20 mM", "inhibition": "-8.8%"}
{"SMILES": "CCN1CCN(Cc2ccc(NC(=O)c3ccc(C)c(Oc4ccnc5[nH]ccc45)c3)cc2C(F)(F)F)CC1", "effect on": "target engagement in cells", "method": "chemoproteomics", "cells": "A-375", "concentration": "0.5 µM", "inhibition": "-141%"}
{"SMILES": "CNC(=O)c1cc(Oc2ccc(NC(=O)Nc3ccc(Cl)c(C(F)(F)F)c3)cc2)ccn1", "effect on": "enzyme activity", "concentration": "10 µM", "inhibition": "-27%"}
{"SMILES": "CCN1CCN(Cc2ccc(NC(=O)c3ccc(C)c(/C=C/c4cnc5[nH]ccc5c4OC)c3)cc2C(F)(F)F)CC1", "effect on": "target engagement in cells", "method": "chemoproteomics", "cells": "A-375", "concentration": "0.5 µM", "inhibition": "-126%"}
{"SMILES": "Cc1ccc(Nc2nccc(N(C)c3ccc4c(C)n(C)nc4c3)n2)cc1S(N)(=O)=O", "effect on": "enzyme activity", "concentration": "10 µM", "inhibition": "-6%"}
{"SMILES": "Cc1ncc([N+](=O)[O-])n1C(=NO)c1ccccc1C(F)(F)F", "effect on": "enzyme activity", "concentration": "10 µM", "inhibition": "19.2%"}
